Activity calls are given as the source filed them. The calls are words filed in the database; no cut-off is given here.
Key:
MCF7 [1] = assay: Antiproliferative activity against human MCF7 cells assessed as reduction in cell viability after 24 hrs by MTT assay; type: functional, cell-based; settings: MCF7, 24 h
How it was run: (§1)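 Cells seeded at 4 × 10³/well for 24 h runs and for PC-3, or 2 × 10³/well for MCF-7 and HeLa 48 h runs, and attached overnight. Medium replaced with compound-containing medium for 24 or 48 h. MTT (4 mg mL⁻¹) added for the final 3 h, formazan dissolved in DMSO, absorbance read at 570 nm (reference 660 nm). IC₅₀ calculated from at least three independent experiments in duplicate, mean ± SE.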

HeLa [2] = assay: Antiproliferative activity against human HeLa cells assessed as reduction in cell viability after 48 hrs by MTT assay; type: functional, cell-based; settings: Homo sapiens, HeLa, 48 h; how it was run: as §1
[3] = Cytotoxicity against human HDFa cells assessed as reduction in cell viability after 24 hrs by MTT assay; type: cell-based; how it was run: as §1
[4] = Cytotoxicity against human HDFa cells assessed as reduction in cell viability after 48 hrs by MTT assay; type: cell-based; how it was run: as §1
MCF7 [5] = assay: Induction of cell cycle arrest in human MCF7 cells assessed as accumulation of cells at G0/G1 phase at 2.9 uM after 24 hrs by Propidium iodide staining based flow cytometric analysis (reference value: 47.8 +/- 0.42%); type: functional
MCF7 [6] = assay: Induction of cell cycle arrest in human MCF7 cells assessed as accumulation of cells at S phase at 2.9 uM after 24 hrs by Propidium iodide staining based flow cytometric analysis (reference value: 23.75 +/- 1.87%); type: functional
MCF7 [7] = assay: Induction of cell cycle arrest in human MCF7 cells assessed as accumulation of cells at S phase at 8.7 uM after 24 hrs by Propidium iodide staining based flow cytometric analysis (reference value: 23.75 +/- 1.87%); type: functional
MCF7 [8] = assay: Induction of cell cycle arrest in human MCF7 cells assessed as accumulation of cells at G2/M phase at 8.7 uM after 24 hrs by Propidium iodide staining based flow cytometric analysis (reference value: 27 +/- 2.97%); type: functional
HeLa [9] = assay: Induction of cell cycle arrest in human HeLa cells assessed as accumulation of cells at G0/G1 phase 2.9 to 8.7 uM after 24 hrs by propidium iodide staining based flow cytometric analysis (reference value: 44%); type: functional
HeLa [10] = assay: Cell cycle arrest in human HeLa cells assessed as reduction in cell population at S phase at 2.9 to 8.7 uM after 24 hrs by propidium iodide staining based flow cytometric analysis; type: functional
MCF7 [11] = assay: Anticlonogenic activity against human MCF7 cells assessed as reduction in colony formation at 2.9 to 11.6 uM incubated for 24 hrs followed by recovery period of 2 weeks by culturing cells in drug-free medium by crystal violet staining based assay; type: functional, cell-based
How it was run: (§2)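 Cells (1 × 10⁶) plated, after 24 h given fresh medium with derivative at 1, 2, 3 or 4 μg mL⁻¹ for 24 h; then trypsinized, counted, 8 × 10² replated into two plates in compound-free medium. After 2 weeks fixed with 6.0% glutaraldehyde, stained with 0.5% crystal violet; colonies of ≥50 cells counted. Mean ± SE of three experiments in duplicate.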

HeLa [12] = assay: Anticlonogenic activity against human HeLa cells assessed as reduction in colony formation at 2.9 to 11.6 uM incubated for 24 hrs followed by recovery period of 2 weeks by culturing cells in drug-free medium by crystal violet staining based assay; type: functional, cell-based; how it was run: as §2
PC-3 [13] = assay: Anticlonogenic activity against human PC3 cells assessed as reduction in colony formation at 2.9 to 11.6 uM incubated for 24 hrs followed by recovery period of 2 weeks by culturing cells in drug-free medium by crystal violet staining based assay; type: functional, cell-based; how it was run: as §2
MCF7 [14] = assay: Anticlonogenic activity against human MCF7 cells assessed as proportion of colony forming cells at 11.6 uM incubated for 24 hrs followed by recovery period of 2 weeks by culturing cells in drug-free medium by crystal violet staining based assay relative to control; type: functional; how it was run: as §2
HeLa [15] = assay: Anticlonogenic activity against human HeLa cells assessed as proportion of colony forming cells at 11.6 uM incubated for 24 hrs followed by recovery period of 2 weeks by culturing cells in drug-free medium by crystal violet staining based assay relative to control; type: functional; how it was run: as §2
PC-3 [16] = assay: Anticlonogenic activity against human PC3 cells assessed as proportion of colony forming cells at 11.6 uM incubated for 24 hrs followed by recovery period of 2 weeks by culturing cells in drug-free medium by crystal violet staining based assay relative to control; type: functional; how it was run: as §2
MCF7 [17] = assay: Induction of apoptosis in human MCF7 cells at 2.9 uM after 48 hrs by Annexin-V/7-AAD staining based flow cytometric analysis relative to control; type: functional
How it was run: (§3)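 MCF-7 cells treated 48 h, stained with annexin V and 7-AAD (Muse annexin V and dead cell kit), and apoptotic and necrotic fractions counted by flow cytometry. Mean ± SE of three independent experiments; ANOVA with Bonferroni post hoc test.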

MCF7 [18] = assay: Induction of apoptosis in human MCF7 cell at 8.7 uM after 48 hrs by Annexin-V/7-AAD staining based flow cytometric analysis relative to control; type: functional; how it was run: as §3
MCF7 [19] = assay: Induction of apoptosis in human MCF7 cells assessed as increase in cleaved PARP level at 2.9 uM after 24 hrs by immunoblot analysis relative to control; type: functional
How it was run: (§4)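 Proteins run on SDS-PAGE, transferred to PVDF, blocked in 5% milk/PBS, primary antibody overnight at 4 °C (cleaved PARP, Bax, Bcl-2), secondary 1 h at room temperature. Reprobed for β-actin; densitometry corrected for loading.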

MCF7 [20] = assay: Induction of apoptosis in human MCF7 cells assessed as increase in cleaved PARP level at 8.7 uM after 24 hrs by immunoblot analysis relative to control; type: functional; how it was run: as §4
MCF7 [21] = assay: Induction of apoptosis in human MCF7 cells assessed as increase in Bax level at 8.7 uM after 24 hrs by immunoblot analysis relative to control; type: functional; how it was run: as §4
MCF7 [22] = assay: Induction of apoptosis in human MCF7 cells assessed as reduction in Bcl-2 expression at 8.7 uM after 24 hrs by immunoblot analysis relative to control; type: functional; how it was run: as §4
MCF7 [23] = assay: Induction of vacuolization in human MCF7 cells assessed as increase in LAMP1 expression at 8.7 uM by Western blot analysis relative to control; type: functional
How it was run: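 Lysates were cleared, run on SDS-PAGE and blotted to PVDF, then probed for LAMP1. Blocking was 5% milk in PBS, primary antibody overnight at 4 °C, secondary 1 h at room temperature. Blots were stripped, reprobed for β-actin, and densitometry was corrected for loading.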

MCF7 [24] = assay: Induction of vacuolization in human MCF7 cells at 8.7 uM after 24 hrs in presence of 0.5 uM actin dynamics inhibitor, cytochalasin-D by light microscopic analysis; type: functional, cell-based
MCF7 [25] = assay: Induction of vacuolization in human MCF7 cells at 8.7 uM after 24 hrs in presence of 50 uM dynamin inhibitor, dynasore by light microscopic analysis; type: functional, cell-based
MCF7 [26] = assay: Antiproliferative activity against human MCF7 cells assessed as reduction in cell viability at 8.7 uM after 24 hrs in presence of 0.5 uM actin dynamics inhibitor, cytochalasin-D by MTT assay; type: functional, cell-based
MCF7 [27] = assay: Induction of vacuolization in human MCF7 cells at 8.7 uM after 24 to 48 hrs in presence of early autophagy inhibitor, wortmannin by TEM analysis; type: functional, cell-based

SMILES | IC50 (MCF7 [1]) | IC50 (HeLa [2]) | IC50 [3] | IC50 [4] | Activity (MCF7 [5]) | Activity (MCF7 [6]) | Activity (MCF7 [7]) | Activity (MCF7 [8]) | Activity (HeLa [9]) | Activity (HeLa [10]) | inhibition (MCF7 [11]) | inhibition (HeLa [12]) | inhibition (PC-3 [13]) | Activity (MCF7 [14]) | Activity (HeLa [15]) | Activity (PC-3 [16]) | fold change (FC) (MCF7 [17]) | fold change (FC) (MCF7 [18]) | fold change (FC) (MCF7 [19]) | fold change (FC) (MCF7 [20]) | further results
CC(=O)c1c(O)c(C)c(O)c2c1OC1=Cc3onc(C)c3C(=O)[C@]12C | 3.2 µM | 1 µM | 9.2 µM | 3 µM | 70.25% | 11.15% | 7.25% | 14.65% | 51 - 65% | Active | Active | Active | Active | <50% | <50% | <50% | 2 | 3 | 4.4 | 4.1 | fold change (FC) (MCF7 [21]): 2.1; fold change (FC) (MCF7 [22]): 0.2; fold change (FC) (MCF7 [23]): 5.1; Activity (MCF7 [24]): Active; Activity (MCF7 [25]): inactive; inhibition (MCF7 [26]): Active; Activity (MCF7 [27]): Active
CC(=O)c1c(O)c(C)c(O)c2c1OC1=Cc3onc(C)c3C(=O)C12C (racemic) | 3.1 µM | 1 µM | > 10 µM | 5.9 µM | 71.85% | 10.1% | 8.35% | 14.02% | 51 - 65% | Active | Active | Active | Active | <50% | <50% | <50% | 2 | 3 | 3.6 | 4.5 | fold change (FC) (MCF7 [21]): 1.1; fold change (FC) (MCF7 [22]): 0.3; fold change (FC) (MCF7 [23]): 1.8; Activity (MCF7 [24]): Active; Activity (MCF7 [25]): inactive; inhibition (MCF7 [26]): Active; Activity (MCF7 [27]): Active

Source: ChEMBL document CHEMBL4334455, “Synthesis of Usnic Acid Derivatives and Evaluation of Their Antiproliferative Activity against Cancer Cells” (J Nat Prod, 2019)
